# Bioassay records from PubChem.
# bIAP inh = intestinal alkaline phosphatase (bovine) inhibition; purified bovine IAP, CDP-star luminescence, 30 min; inhibition, % at 20 µM; 190,000 tested, under 10 active;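 active means over 50% inhibition of intestinal alkaline phosphatase at 20 µM in the single-dose screen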
#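 test system = bovine IAP enzyme | medium = DEA buffer 100 mM, pH 9.8, with MgCl2 1.0 mM, ZnCl2 0.02 mM | detection = luminescence | dosing = single compound dose of 20 µM, 2% DMSO final | incubation = 30 min reaction at room temperature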
# hIAP activ = increases human intestinal alkaline phosphatase activity | 0.16% of 330,000 active | purified human IAP, CDP-Star luminescence, 30 min; stronger effect = higher value; 1 = vehicle-only enzyme, 0 = enzyme-free background | activation factor at 10 µM;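 active means activation factor of the enzyme at least 2-fold when tested at 20 µM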
# Target sequence (P09923 whole entry, looked up): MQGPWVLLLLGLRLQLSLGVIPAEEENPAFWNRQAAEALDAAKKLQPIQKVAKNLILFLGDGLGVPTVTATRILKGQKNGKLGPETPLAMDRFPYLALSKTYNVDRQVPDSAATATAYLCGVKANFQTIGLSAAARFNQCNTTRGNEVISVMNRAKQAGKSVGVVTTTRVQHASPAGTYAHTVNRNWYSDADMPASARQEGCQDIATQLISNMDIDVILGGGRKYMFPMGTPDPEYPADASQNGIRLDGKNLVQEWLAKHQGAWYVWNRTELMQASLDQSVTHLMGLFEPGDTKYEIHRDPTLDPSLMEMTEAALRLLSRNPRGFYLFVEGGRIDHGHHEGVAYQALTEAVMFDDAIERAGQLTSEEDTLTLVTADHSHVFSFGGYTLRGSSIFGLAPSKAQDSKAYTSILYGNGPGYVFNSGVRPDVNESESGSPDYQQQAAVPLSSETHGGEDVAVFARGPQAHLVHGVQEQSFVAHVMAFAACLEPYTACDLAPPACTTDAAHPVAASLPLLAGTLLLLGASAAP
# mIAP activ = increases mouse intestinal alkaline phosphatase activity. muIAP, CDP-Star luminescence, 30 min; stronger effect = higher value; 1 = vehicle-only enzyme signal, 0 = enzyme-free wells. AID 2805. 0.24% of 330,000 active. activation factor at 10 µM;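 active means activation factor of at least 2 at 20 µM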
#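 Assay system: mouse IAP enzyme; Reagent: CDP-Star chemiluminescent phosphatase substrate; Compound: DMSO-dissolved test compounds; Incubation: 30 min, room temperature; Technique: luminescence from enzymatic CDP-Star hydrolysis; Controls: DMSO-only wells and no-enzyme negative control.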
# mIAP inh = blocks mouse intestinal alkaline phosphatase | purified mouse IAP, CDP-Star luminescence, 30 min | inhibition, % at 10 µM | 0.2% of 330,000 active | AID 2806;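 active means inhibition of at least 40% at 10 µM in the primary screen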;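 further: plate controls were DMSO with enzyme for no effect and no enzyme wells for full effect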
# bIAP act = increases bovine intestinal alkaline phosphatase activity | purified bovine IAP, CDP-star luminescence, 30 min; stronger effect = higher value; fold of DMSO-control signal, blank-subtracted | activation factor at 20 µM | 0.17% of 200,000 active | AID 1016;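 active means activation factor of 2 or more at 20 µM, a signal rise over negative controls twice the positive control's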
# hIAP inh = blocks human intestinal alkaline phosphatase. inhibition, % at 10 µM. purified IAP, CDP-Star luminescence, 30 min. P09923. AID 2544. 0.12% of 330,000 active;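 active means inhibition reaching a set limit with compound at 10 µM in the primary screen, cut at about 35% in these data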;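 further: plate controls were DMSO wells with enzyme for no effect and no-enzyme buffer wells for full effect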
# An asterisk follows results filed as active; nt = no result given. Sampled rows, rich in hits. Any-hit rate of the full collection: about 0.72%.
SMILES,bIAP inh,hIAP activ,mIAP activ,mIAP inh,bIAP act,hIAP inh
CCCCN(C(=O)c1ccc(S(=O)(=O)N(CC)CC)cc1)c1c(N)n(CCC)c(=O)[nH]c1=O,nt,0.98,0.96,4,nt,2
Cn1c(/C(C#N)=C(\O)c2cc(Cl)sc2Cl)nc2ccccc21,nt,0.79,0.94,6,nt,21
C[C@@H](C(=O)Nc1ccc2ccccc2c1)[C@@H]1C[C@@]1(C)[C@@H](NC(=O)c1ccccc1)c1ccccc1,11,0.92,2.3*,-132,0.9,8
CC1CCCN(C(=O)C2(NC(=O)Nc3cccc(F)c3)CCCCC2)C1 (stereo unspecified),-61,1.6,3.1*,-213,1.6,-62
COc1cc(/C=c2\s/c(=C(/C#N)C(=O)N3CCCC3)n(-c3ccccc3)c2=O)ccc1O,nt,1,0.58,42*,0.4,-1
CCOc1ccccc1NC(=O)c1cccc(NC(=O)CC(c2ccccc2)c2ccccc2)c1,-6,0.96,2*,-102,1.1,4
C#CCOCCOCCOCCNc1nc(N2CCN(C(=O)CCCCCCCCCCNC(=O)Cn3cc(CCCCCN)nn3)CC2)nc(N2CCN(C(=O)CCCCCCCCCCNC(=O)[C@@H](CCC(=O)O)n3cc(CCCCCN)nn3)CC2)n1,nt,0.97,1.4,-42,nt,3
COc1cc(/C=C2\N=C3CCCCCN3C2=O)ccc1O,nt,1.1,0.76,24,0.3,-7
O=C(COC(=O)CN1C(=O)c2ccccc2C1=O)NC1CCCCC1,nt,1.1,1.1,-8,nt,-11
CCN(CC)S(=O)(=O)c1ccc(N2CCN(C)CC2)c(NC(=O)Nc2ccc(C)cc2)c1,nt,1.8,2*,-101,nt,-77
COc1ccc(-n2cc(CNCCc3nc(C)cc(C)n3)c(-c3ccccc3Cl)n2)cc1,-20,0.96,1.1,-5,1.2,4
COc1ccc(C2/C(=C(/O)c3ccc4c(c3)CC(C)O4)C(=O)C(=O)N2CCN2CCOCC2)cc1OC (stereo unspecified),nt,1.1,1.1,-6,nt,-11
Cc1cc(-c2nn(-c3ccccc3F)cc2CNCCc2cnc[nH]2)c(C)s1,-198,1.5,1.1,-9,3*,-53
C[C@H](CO)N1C[C@H](C)[C@@H](CN(C)S(=O)(=O)c2cccs2)Oc2c(NC(=O)Nc3ccc4c(c3)OCO4)cccc2C1=O,nt,0.96,1.2,-16,nt,4
O=C(NCCSCc1ccco1)Nc1cc(Cl)cc(Cl)c1,nt,1.2,2.4*,-136,nt,-15
O=C(NC1CC2CCC(C1)N2Cc1nnnn1Cc1ccco1)NC12CC3CC(CC(C3)C1)C2 (stereo unspecified),-235,0.95,1.4,-36,3.4*,5
COc1ccc(NC(C)=O)cc1S(=O)(=O)NC1CCSc2ccccc21 (stereo unspecified),nt,0.97,0.94,6,nt,3
COCCNC(=O)/C=C/c1c(Cl)cccc1Cl,7,0.65,0.95,5,0.9,35*
COc1cccc(NC(=O)CN(C)C(=O)COc2ccccc2Cc2ccccc2)c1,nt,0.99,1.2,-17,nt,1
CCCCOc1ccc(C(=O)NNC(=S)NC(=O)CC)cc1,6,nt,nt,nt,0.9,nt
C/C1=C\CCC2C(/C=C(\C)CC1)OC(=O)C2CN1CCCCC1 (stereo unspecified),nt,1.1,0.99,1,nt,-7
CC(/C=C/c1ccco1)=N\NC(=O)c1cc(C)[nH]n1,-25,1.2,0.59,41*,1.2,-22
COc1ccc(S(=O)(=O)N(C)C[C@H]2Oc3ccc(NC(=O)Nc4ccc5c(c4)OCO5)cc3C(=O)N([C@H](C)CO)C[C@@H]2C)cc1,nt,1,2.3*,-129,nt,-4
CC1(c2nnc(Cc3ccccc3)o2)CC(c2ccccc2[N+](=O)[O-])=NO1 (stereo unspecified),nt,1.1,0.93,7,nt,-6
CCC(NC(=O)Nc1cc(OC)c(OC)c(OC)c1)(C(F)(F)F)C(F)(F)F,-12,0.94,2.1*,-110,1.1,6
CC(=O)OCCCNc1cc(SCc2ccco2)c2nonc2c1[N+](=O)[O-],15,1,0.5,50*,0.9,-4
COc1ccc2[nH]c3c(c2c1)CCN1C(=O)C(CC(=O)NC/C=C(\C)CCC=C(C)C)C[C@H](C(=O)N2CCCCC2)[C@@]31C (stereo partly specified),nt,nt,2*,-100,nt,nt
Oc1cccc(C=Nc2cccc3ccccc23)c1O,nt,1.1,0.62,38,nt,-5
